# Assay results from ChEMBL document CHEMBL3875165, “Novel broad-spectrum and long-acting parenteral cephalosporins having an acyl cyanamide moiety at the C-3 terminal: Synthesis and structure-activity relationships” (Eur J Med Chem, 2016).
# How the values were obtained:
# Moraxella catarrhalis = experiment: Antibacterial activity against Moraxella catarrhalis SR24290 after 20 hrs by agar dilution method; type: functional; details: SR24290, 20 h
# Summary of the method: (§1)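 Agar dilution MIC on Sensitivity Disk Agar-N with 2-fold serial drug dilutions. Overnight Mueller Hinton broth cultures were diluted to about 10^6 CFU/mL, and 1 µL spots were applied. Plates were incubated 20 h at 37 °C before scoring.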
# Streptococcus pneumoniae [1] = experiment: Antibacterial activity against penicillin-resistant Streptococcus pneumoniae SR16750 after 20 hrs by agar dilution method; type: functional; details: SR16750, 20 h
# Summary of the method: (§2)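 Agar dilution on Sensitivity Disk Agar-N. Overnight Mueller Hinton broth cultures were diluted to about 10^6 CFU/mL, and 1 µL spots were placed on agar plates holding 2-fold serial dilutions of antibiotic. Plates were incubated 20 h at 37 °C and then MICs were scored.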
# Haemophilus influenzae [2] = experiment: Antibacterial activity against beta-lactamase non-producing penicillin-resistant Haemophilus influenzae SR24106 after 20 hrs by agar dilution method; type: functional; details: SR24106, 20 h; summary of the method: as §2
# [3] = Half life in monkey at 20 mg/kg, iv administered as bolus dose by HPLC method; type: ADME, organism-based, Macaca mulatta; details: rhesus monkey, in vivo
# Summary of the method: (§3)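 Three monkeys per group received a single iv bolus of 20 mg/kg (1 mL/kg). Plasma levels were measured by HPLC. AUC0-∞, CLtot and T1/2 came from a 2-compartment fit.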
# Escherichia coli = experiment: Antibacterial activity against Escherichia coli NIHJ JC-2 after 20 hrs by agar dilution method; type: functional; details: NIHJ JC-2, 20 h; summary of the method: as §1
# Haemophilus influenzae [4] = experiment: Antibacterial activity against beta-lactamase non-producing penicillin-resistant Haemophilus influenzae SR11435 after 20 hrs by agar dilution method; type: functional; details: SR11435, 20 h; summary of the method: as §2
# Streptococcus pneumoniae [5] = experiment: Antibacterial activity against penicillin-resistant Streptococcus pneumoniae SR16675 after 20 hrs by agar dilution method; type: functional; details: SR16675, 20 h; summary of the method: as §2
# [6] = AUC (0 to infinity) in monkey at 20 mg/kg, iv administered as bolus dose by HPLC method; type: ADME, organism-based, Macaca mulatta; parameters: dose 20 mg/kg, time infinity, route intravenous; details: rhesus monkey, in vivo; summary of the method: as §3
# [7] = Total clearance in mouse at 20 mg/kg, iv administered as bolus dose by band-culture bioassay; details: in vivo
# [8] = Half life in mouse at 20 mg/kg, iv administered as bolus dose by band-culture bioassay; details: in vivo
# [9] = AUC (0 to infinity) in mouse at 20 mg/kg, iv administered as bolus dose by band-culture bioassay; details: in vivo
# [10] = Protein binding in ICR mouse plasma after 30 mins by ultra-filtration method; type: ADME, cell-free; details: read-out: PPB (converted)
# Summary of the method: (§4)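 Mouse or monkey plasma was adjusted to pH 7 with CO2 and spiked with compound to a final 10 µg/ml. It was incubated 30 min at 37 °C, then ultrafiltered by centrifugation at 3200 rpm for 30 min at 25 °C. Free drug in the filtrate was measured by bioassay to give the bound fraction.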
# Staphylococcus aureus = experiment: Antibacterial activity against Staphylococcus aureus SMITH after 20 hrs by agar dilution method; type: functional; summary of the method: as §1
# [11] = Total clearance in monkey at 20 mg/kg, iv administered as bolus dose by HPLC method; type: ADME, organism-based, Macaca mulatta; details: rhesus monkey, in vivo; summary of the method: as §3
# [12] = Protein binding in cynomolgus monkey plasma after 30 mins by ultra-filtration method; type: ADME, cell-free, Macaca fascicularis; details: read-out: PPB (converted); summary of the method: as §4
SMILES,MIC (Moraxella catarrhalis),MIC (Streptococcus pneumoniae [1]),MIC (Haemophilus influenzae [2]),half-life [3],MIC (Escherichia coli),MIC (Haemophilus influenzae [4]),MIC (Streptococcus pneumoniae [5]),AUC [6],clearance [7],half-life [8],AUC(0-inf) [9],fraction unbound at 0.5 h [10],MIC (Staphylococcus aureus),clearance [11],fraction unbound at 0.5 h [12]
CCO/N=C(\C(=O)N[C@@H]1C(=O)N2C(C(=O)[O-])=C(/C=C/C[n+]3ccc4c(/C([O-])=N\C#N)cccc4c3)CS[C@H]12)c1csc(N)n1.[Na+],2 µg/mL,0.5 µg/mL,0.125 µg/mL,1.52 h,0.125 µg/mL,0.063 µg/mL,0.25 µg/mL,10600 ng·h/mL,23.5 mL/min/kg,0.73 h,14200 ng·h/mL,0.97,0.5 µg/mL,1.59 mL/min/kg,0.42
CCO/N=C(\C(=O)N[C@@H]1C(=O)N2C(C(=O)[O-])=C(/C=C/C[n+]3ccc(-c4c[nH]c(/C([O-])=N/C#N)c4C)cc3)CS[C@H]12)c1csc(N)n1.[Na+],4 µg/mL,0.125 µg/mL,0.125 µg/mL,5.19 h,0.125 µg/mL,0.063 µg/mL,0.125 µg/mL,42200 ng·h/mL,15.2 mL/min/kg,0.86 h,22000 ng·h/mL,0.54,0.25 µg/mL,0.4 mL/min/kg,0.16
CCO/N=C(\C(=O)N[C@@H]1C(=O)N2C(C(=O)[O-])=C(/C=C/C[n+]3ccc(-n4ccc(/C([O-])=N/C#N)n4)cc3)CS[C@H]12)c1csc(N)n1.[Na+],2 µg/mL,0.5 µg/mL,0.125 µg/mL,2.8 h,0.125 µg/mL,0.063 µg/mL,0.25 µg/mL,32100 ng·h/mL,19.8 mL/min/kg,0.87 h,16800 ng·h/mL,0.86,0.5 µg/mL,0.54 mL/min/kg,0.14
CCO/N=C(\C(=O)N[C@@H]1C(=O)N2C(C(=O)[O-])=C(/C=C/C[n+]3ccc(-c4cc(/C([O-])=N/C#N)on4)cc3)CS[C@H]12)c1csc(N)n1.[Na+],0.5 µg/mL,0.25 µg/mL,0.125 µg/mL,5.14 h,0.125 µg/mL,0.063 µg/mL,0.25 µg/mL,59800 ng·h/mL,22.6 mL/min/kg,0.85 h,14800 ng·h/mL,0.78,0.5 µg/mL,0.29 mL/min/kg,0.06
CCO/N=C(\C(=O)N[C@@H]1C(=O)N2C(C(=O)[O-])=C(/C=C/C[n+]3ccc(-c4csc(/C([O-])=N/C#N)c4)cc3)CS[C@H]12)c1csc(N)n1.[Na+],2 µg/mL,0.25 µg/mL,0.125 µg/mL,4.67 h,0.125 µg/mL,0.063 µg/mL,0.125 µg/mL,25900 ng·h/mL,11 mL/min/kg,0.75 h,30400 ng·h/mL,0.63,0.25 µg/mL,0.66 mL/min/kg,0.36
CCO/N=C(\C(=O)N[C@@H]1C(=O)N2C(C(=O)[O-])=C(/C=C/C[n+]3ccc4sc(/C([O-])=N/C#N)nc4c3)CS[C@H]12)c1csc(N)n1.[Na+],0.5 µg/mL,0.25 µg/mL,0.063 µg/mL,2.86 h,0.25 µg/mL,0.063 µg/mL,0.125 µg/mL,24500 ng·h/mL,14 mL/min/kg,0.7 h,23700 ng·h/mL,0.59,0.5 µg/mL,0.68 mL/min/kg,0.16
CCO/N=C(\C(=O)N[C@@H]1C(=O)N2C(C(=O)[O-])=C(/C=C/C[n+]3cccc4cc(/C([O-])=N/C#N)[nH]c43)CS[C@H]12)c1csc(N)n1.[Na+],0.5 µg/mL,0.5 µg/mL,0.25 µg/mL,4.35 h,0.125 µg/mL,0.063 µg/mL,0.25 µg/mL,29200 ng·h/mL,15 mL/min/kg,0.64 h,22200 ng·h/mL,0.67,0.5 µg/mL,0.57 mL/min/kg,0.06
CCO/N=C(\C(=O)N[C@@H]1C(=O)N2C(C(=O)[O-])=C(/C=C/C[n+]3cccc4[nH]c(/C([O-])=N/C#N)cc43)CS[C@H]12)c1csc(N)n1.[Na+],1 µg/mL,0.5 µg/mL,0.125 µg/mL,2.03 h,0.125 µg/mL,0.031 µg/mL,0.25 µg/mL,9800 ng·h/mL,14.1 mL/min/kg,0.73 h,23600 ng·h/mL,0.64,0.5 µg/mL,1.74 mL/min/kg,0.4
CCO/N=C(\C(=O)N[C@@H]1C(=O)N2C(C(=O)[O-])=C(/C=C/C[n+]3cccc4cc(/C([O-])=N/C#N)ccc43)CS[C@H]12)c1csc(N)n1.[Na+],0.5 µg/mL,0.5 µg/mL,0.125 µg/mL,1.74 h,0.125 µg/mL,0.031 µg/mL,0.25 µg/mL,8200 ng·h/mL,25.7 mL/min/kg,0.95 h,12900 ng·h/mL,0.9,0.25 µg/mL,2.08 mL/min/kg,0.63
CCO/N=C(\C(=O)N[C@@H]1C(=O)N2C(C(=O)[O-])=C(/C=C/C[n+]3ccc(-c4cc(/C([O-])=N/C#N)[nH]n4)cc3)CS[C@H]12)c1csc(N)n1.[Na+],2 µg/mL,0.25 µg/mL,0.125 µg/mL,4.43 h,0.125 µg/mL,0.063 µg/mL,0.125 µg/mL,35400 ng·h/mL,19.2 mL/min/kg,1.03 h,17400 ng·h/mL,0.75,0.25 µg/mL,0.48 mL/min/kg,0.27
